Laboratory results taken from ChEMBL document CHEMBL4665761, “Optimizing the Benefit/Risk of Acetyl-CoA Carboxylase Inhibitors through Liver Targeting” (J Med Chem, 2020).
In brackets after ≈: the same amount, converted by molar mass. Activity calls are given as the source filed them. The calls are words filed in the database; no cut-off is given here.

Tests used:
[1] = Drug uptake in Wistar-Hannover rat assessed as plasma concentration at 10 mg/kg, po hydrochloride salt form of compound after 6 hrs by LC/MS-MS analysis; assay type: ADME, organism-based
Summary of the method: (§1)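 Male Wistar-Hannover rats, n = 2 or 3, given an oral suspension in 0.5% methyl cellulose with 0.1% Tween 80; one compound was dosed as the HCl salt. Total plasma and liver concentrations were measured 6 h post-dose. Kp = liver/plasma total concentration. Kpu,u uses fu values from equilibrium dialysis.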

[2] = Drug uptake in Wistar-Hannover rat liver at 10 mg/kg, po using hydrochloride salt form of compound after 6 hrs by LC/MS-MS analysis; assay type: ADME, organism-based; conditions: read-out: Drug uptake; summary of the method: as §1
[3] = Ratio of drug uptake in Wistar-Hannover rat liver to plasma at 10 mg/kg, po hydrochloride salt form of compound after 6 hrs by LC/MS-MS analysis; assay type: ADME, organism-based; conditions: liver and plasma
Summary of the method: (§2)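 Male Wistar-Hannover rats (n = 2 or 3) dosed orally as a suspension in 0.5% methyl cellulose with 0.1% Tween 80. Plasma and liver sampled 6 h post-dose. Kp is total liver/plasma; Kpu,u uses unbound fractions from equilibrium dialysis of plasma and liver.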

[4] = Ratio of drug uptake in Wistar-Hannover rat unbound liver to plasma concentration at 10 mg/kg, po hydrochloride salt form of compound after 6 hrs by LC/MS-MS analysis; assay type: ADME, organism-based; conditions: liver and plasma; summary of the method: as §2
Acetyl-CoA carboxylase 1 = Acetyl-CoA carboxylase 1 (Homo sapiens, UniProt Q13085); experiment: Inhibition of recombinant human ACC1 using acetyl coA as substrate incubated for 1 hr by transcreener fluorescence polarization assay
Summary of the method: (§3)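 Recombinant human enzyme, Transcreener assay run per an earlier protocol. IC50 is the geometric mean of at least three replicates, also given as pIC50 ± SD.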

[5] = Apparent permeability in MCDKII-LE cells at 2 uM incubated for 30 mins; assay type: ADME, cell-based, Canis lupus familiaris, MDCKII-LE; conditions: dog, MDCK
Summary of the method: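 MDCK-LE (low-efflux) cell monolayers with a 30 min pre-incubation. Read-out is apparent passive permeability (Papp, 10^-6 cm/s).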

Acetyl-CoA carboxylase 2 = Acetyl-CoA carboxylase 2 (Homo sapiens, UniProt O00763); experiment: Inhibition of recombinant human ACC2 using acetyl coA as substrate incubated for 1 hr by transcreener fluorescence polarization assay; summary of the method: as §3
Chain of Acetyl-CoA carboxylase 2 (O00763 whole entry): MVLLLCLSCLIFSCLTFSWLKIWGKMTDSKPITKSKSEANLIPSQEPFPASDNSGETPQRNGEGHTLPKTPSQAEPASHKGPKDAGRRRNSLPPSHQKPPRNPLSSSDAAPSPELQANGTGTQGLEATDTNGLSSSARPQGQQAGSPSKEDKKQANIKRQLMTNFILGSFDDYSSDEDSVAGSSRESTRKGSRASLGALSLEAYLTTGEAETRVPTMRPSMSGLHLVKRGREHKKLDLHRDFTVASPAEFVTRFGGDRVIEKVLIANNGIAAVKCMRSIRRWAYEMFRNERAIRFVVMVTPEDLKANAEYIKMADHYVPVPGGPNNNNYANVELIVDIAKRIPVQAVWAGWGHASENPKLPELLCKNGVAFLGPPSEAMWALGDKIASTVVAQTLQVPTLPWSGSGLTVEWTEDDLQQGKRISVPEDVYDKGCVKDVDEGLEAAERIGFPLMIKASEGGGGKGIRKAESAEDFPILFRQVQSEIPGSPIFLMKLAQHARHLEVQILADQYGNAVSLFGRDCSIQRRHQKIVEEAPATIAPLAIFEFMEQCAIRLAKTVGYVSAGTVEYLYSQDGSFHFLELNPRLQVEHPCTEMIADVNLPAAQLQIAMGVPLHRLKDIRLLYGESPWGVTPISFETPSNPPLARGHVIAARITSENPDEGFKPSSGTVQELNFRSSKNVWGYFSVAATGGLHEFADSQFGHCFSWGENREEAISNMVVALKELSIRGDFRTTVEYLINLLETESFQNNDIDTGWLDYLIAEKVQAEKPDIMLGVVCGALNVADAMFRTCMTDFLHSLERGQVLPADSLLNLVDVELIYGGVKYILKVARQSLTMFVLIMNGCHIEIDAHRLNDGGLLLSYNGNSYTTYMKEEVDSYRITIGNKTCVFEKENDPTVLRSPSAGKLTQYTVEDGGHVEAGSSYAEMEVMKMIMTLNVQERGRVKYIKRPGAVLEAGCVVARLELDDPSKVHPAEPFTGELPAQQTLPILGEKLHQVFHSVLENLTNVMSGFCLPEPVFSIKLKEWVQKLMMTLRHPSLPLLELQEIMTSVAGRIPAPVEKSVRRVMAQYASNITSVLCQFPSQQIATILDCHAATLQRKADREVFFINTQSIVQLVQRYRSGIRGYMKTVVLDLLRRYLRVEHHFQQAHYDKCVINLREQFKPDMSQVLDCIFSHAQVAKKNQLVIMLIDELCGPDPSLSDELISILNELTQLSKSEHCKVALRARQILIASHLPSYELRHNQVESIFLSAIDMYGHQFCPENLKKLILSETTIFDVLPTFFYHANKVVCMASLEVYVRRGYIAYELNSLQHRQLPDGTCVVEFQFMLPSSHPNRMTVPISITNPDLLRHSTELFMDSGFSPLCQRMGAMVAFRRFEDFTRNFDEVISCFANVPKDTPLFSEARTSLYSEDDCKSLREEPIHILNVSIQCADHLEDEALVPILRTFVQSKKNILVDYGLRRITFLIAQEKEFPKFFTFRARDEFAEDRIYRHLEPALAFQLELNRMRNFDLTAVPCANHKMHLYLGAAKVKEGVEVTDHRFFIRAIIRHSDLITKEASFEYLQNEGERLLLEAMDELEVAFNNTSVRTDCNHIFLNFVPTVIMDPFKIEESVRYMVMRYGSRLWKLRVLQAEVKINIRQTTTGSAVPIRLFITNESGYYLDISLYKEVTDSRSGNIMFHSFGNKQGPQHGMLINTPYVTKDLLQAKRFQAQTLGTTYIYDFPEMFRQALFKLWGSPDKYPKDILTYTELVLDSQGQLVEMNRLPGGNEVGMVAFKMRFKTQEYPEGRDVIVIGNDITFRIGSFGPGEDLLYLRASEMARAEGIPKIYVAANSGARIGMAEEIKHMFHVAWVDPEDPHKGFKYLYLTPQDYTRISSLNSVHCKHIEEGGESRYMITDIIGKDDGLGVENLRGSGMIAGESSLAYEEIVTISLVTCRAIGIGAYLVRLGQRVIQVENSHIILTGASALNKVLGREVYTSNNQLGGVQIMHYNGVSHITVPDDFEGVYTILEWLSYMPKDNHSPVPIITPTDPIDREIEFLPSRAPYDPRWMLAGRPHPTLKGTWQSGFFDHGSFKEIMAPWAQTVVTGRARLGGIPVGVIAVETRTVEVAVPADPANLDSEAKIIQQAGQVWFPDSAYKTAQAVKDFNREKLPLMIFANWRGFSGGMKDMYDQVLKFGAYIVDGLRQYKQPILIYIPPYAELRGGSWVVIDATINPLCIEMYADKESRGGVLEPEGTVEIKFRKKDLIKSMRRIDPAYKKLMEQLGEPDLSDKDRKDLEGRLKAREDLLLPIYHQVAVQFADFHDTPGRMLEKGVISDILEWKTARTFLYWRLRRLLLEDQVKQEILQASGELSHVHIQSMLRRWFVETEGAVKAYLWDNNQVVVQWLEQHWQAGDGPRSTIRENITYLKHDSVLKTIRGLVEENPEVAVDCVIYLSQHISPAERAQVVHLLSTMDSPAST

[6] = Thermodynamic solubility of the compound at pH 1.2 after 24 hrs; assay type: physicochemical; conditions: buffer, read-out: Therm_solubility
[7] = Clearance in Wistar-Hannover rat plasma at 1 mg/kg, iv and measured up to 24 hrs by LC/MS-MS analysis; assay type: ADME, organism-based
Summary of the method: (§4)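 Male Wistar-Hannover rats (240–350 g) with jugular vein cannulas, dosed 1 mg/kg IV (2 mL/kg) or PO. IV vehicle was 10% DMSO/90% of 20% sulfobutylether-β-cyclodextrin in water, or 10% DMSO/30% PEG400/60% water. Plasma was analysed by LC-MS/MS. Parameters come from plasma concentration–time data, n = 2: Cmax observed directly, AUC0-24 by the linear trapezoidal rule, CL = IV dose/AUC, Vss = dose/(AUC × elimination rate constant).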

[8] = Thermodynamic solubility of the compound at pH 7.4 after 24 hrs; assay type: physicochemical; conditions: buffer, read-out: Therm_solubility
[9] = Thermodynamic solubility of the compound at pH 6.5 after 24 hrs; assay type: physicochemical; conditions: buffer, read-out: Therm_solubility
[10] = Metabolic intrinsic clearance in human hepatocytes assessed per million cells incubated for 2 hrs; assay type: ADME, cell-based, Hepatocyte; conditions: read-out: CLH
Summary of the method: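 Cryopreserved human hepatocytes incubated for 2 h. In vitro half-lives scaled to intrinsic clearance, expressed per 10^6 cells.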

Rattus norvegicus [11] = species: Rattus norvegicus; experiment: Fraction unbound in rat plasma by equilibrium dialysis method
OATP1B3 = target: T1, OATP1B3 (Homo sapiens, UniProt Q9NPD5); experiment: Substrate activity at human OATP1B3 stably expressed in HEK293 cells assessed as ratio of total to passive cellular uptake at 1 to 3 uM incubated for 0.5 to 4 mins by LC/MS-MS analysis; assay type: ADME, cell-based; conditions: HEK293 cells stably expressing human OATP1B3, dose 1-3 µM, time 0.5-4 min
T1 sequence (Q9NPD5 whole entry): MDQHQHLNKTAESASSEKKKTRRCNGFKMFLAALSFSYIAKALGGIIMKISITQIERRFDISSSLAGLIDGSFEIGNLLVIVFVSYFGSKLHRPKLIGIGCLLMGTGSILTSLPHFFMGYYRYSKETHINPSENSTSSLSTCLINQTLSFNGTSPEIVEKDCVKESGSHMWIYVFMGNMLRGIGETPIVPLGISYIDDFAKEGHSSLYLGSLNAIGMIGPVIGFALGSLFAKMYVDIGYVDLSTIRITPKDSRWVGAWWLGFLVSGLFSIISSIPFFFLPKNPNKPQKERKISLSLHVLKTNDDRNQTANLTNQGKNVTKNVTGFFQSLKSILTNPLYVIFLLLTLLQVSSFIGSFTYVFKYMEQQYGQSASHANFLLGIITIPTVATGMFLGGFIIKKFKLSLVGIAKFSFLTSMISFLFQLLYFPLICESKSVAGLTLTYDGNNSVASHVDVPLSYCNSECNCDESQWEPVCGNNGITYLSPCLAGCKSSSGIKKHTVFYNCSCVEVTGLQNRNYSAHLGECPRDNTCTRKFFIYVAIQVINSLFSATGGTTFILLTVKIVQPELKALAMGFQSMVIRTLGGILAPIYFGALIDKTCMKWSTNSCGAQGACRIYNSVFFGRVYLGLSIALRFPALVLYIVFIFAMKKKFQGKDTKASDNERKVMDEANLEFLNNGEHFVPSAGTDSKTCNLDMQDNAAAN
Summary of the method: (§5)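 Stably transfected HEK293 cells and wild-type parental cells, cultured to confluency in DMEM with 10% heat-inactivated FBS and 5 µg/mL blasticidin. Uptake at 1–3 µM in HBSS/20 mM HEPES pH 7.4, 37 °C, 0.5–4.0 min. Cells washed in ice-cold buffer, lysed in MeOH, quantified by LC-MS/MS and normalized to protein. Ratio is transfected/parental uptake; >2 denotes substrate.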

[12] = Cmax in Wistar-Hannover rat plasma at 4 mg/kg, po and measured up to 24 hrs by LC/MS-MS analysis; assay type: ADME, organism-based; set-up: route oral, dose 4 mg/kg, time <=24
[13] = Octanol-water partition coefficient, logD of compound at pH 7.4 at 0.5 to 2 mg incubated for 1 hr by HPLC based shake-flask method; assay type: physicochemical; conditions: dose 0.5-2 mg
Summary of the method: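 Shake-flask octanol/water partition at pH 7.4.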

[14] = Half life in Wistar-Hannover rat plasma at 1 mg/kg, iv and measured up to 24 hrs by LC/MS-MS analysis; assay type: ADME, organism-based; summary of the method: as §4
[15] = Fraction unbound in rat liver by equilibrium dialysis method
[16] = Apparent volume of distribution at steady state in Wistar-Hannover rat plasma at 1 mg/kg, iv and measured up to 24 hrs by LC/MS-MS analysis; assay type: ADME, organism-based; conditions: read-out: Vdss(app); summary of the method: as §4
[17] = AUC (0 to 24 hrs) in Wistar-Hannover rat plasma at 1 mg/kg, iv and measured up to 24 hrs by LC/MS-MS analysis; assay type: ADME, organism-based; set-up: route intravenous, dose 1 mg/kg, time <=24
Summary of the method: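 Male Wistar-Hannover rats (240–350 g) with jugular vein cannulas were given 1 mg/kg IV at 2 mL/kg. Vehicle, depending on compound, was 10% DMSO/90% of 20% sulfobutylether-β-cyclodextrin in water or 10% DMSO/30% PEG400/60% water. AUC0–24 came from plasma concentration–time data by the linear trapezoidal rule, averaged for n = 2. Lower detection limit was 1 ng/mL.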

OATP1B1 = target: T2, OATP1B1 (Homo sapiens, UniProt Q9Y6L6); experiment: Substrate activity at human OATP1B1 stably expressed in HEK293 cells assessed as ratio of total to passive cellular uptake at 1 to 3 uM incubated for 0.5 to 4 mins by LC/MS-MS analysis; assay type: ADME, cell-based; conditions: HEK293 cells stably expressing human OATP1B1, dose 1-3 µM, time 0.5-4 min; summary of the method: as §5
T2 sequence (Q9Y6L6 whole entry): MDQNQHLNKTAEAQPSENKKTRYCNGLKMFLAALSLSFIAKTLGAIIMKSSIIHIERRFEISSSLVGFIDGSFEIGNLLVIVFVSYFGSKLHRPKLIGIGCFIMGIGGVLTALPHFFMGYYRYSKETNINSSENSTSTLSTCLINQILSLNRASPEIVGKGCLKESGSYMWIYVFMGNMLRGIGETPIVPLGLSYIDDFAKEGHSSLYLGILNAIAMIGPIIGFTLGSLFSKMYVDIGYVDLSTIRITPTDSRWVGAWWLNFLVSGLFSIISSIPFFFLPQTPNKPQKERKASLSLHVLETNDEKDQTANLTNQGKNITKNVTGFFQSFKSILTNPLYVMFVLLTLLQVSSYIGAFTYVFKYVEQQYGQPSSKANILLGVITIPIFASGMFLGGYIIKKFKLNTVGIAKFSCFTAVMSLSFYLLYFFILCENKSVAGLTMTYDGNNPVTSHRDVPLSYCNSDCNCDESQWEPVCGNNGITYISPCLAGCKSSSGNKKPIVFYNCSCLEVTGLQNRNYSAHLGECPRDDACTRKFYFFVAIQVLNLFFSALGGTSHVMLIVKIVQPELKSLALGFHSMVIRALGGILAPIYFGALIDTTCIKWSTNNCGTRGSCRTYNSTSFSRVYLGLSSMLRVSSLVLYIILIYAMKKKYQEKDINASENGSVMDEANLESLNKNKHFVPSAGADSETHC

Rattus norvegicus [18] = experiment: Effect on triglyceride accumulation in Sprague-Dawley rat high fat dietary model at 10 mg/kg, po assessed as reduction in triglyceride level after 42 days by XPT clinical analyzer; assay type: functional, organism-based; conditions: time 42.0 day
Summary of the method: (§6)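 High-fat-diet-fed Sprague-Dawley rats dosed orally for 42 days, with chow-fed and vehicle controls, n = 10 per group. Read-out is hepatic triglyceride, reported as mean ± SEM.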

Rattus norvegicus [19] = experiment: Inhibition of DNL in po dosed Sprague-Dawley rat assessed as reduction in DNL level in liver pretreated with one hr followed by [14C]-acetate treatment and measured after 1 hr; assay type: functional, organism-based
Summary of the method: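 Sprague-Dawley rats given single oral doses of 0.03–300 mg/kg in 0.5% methyl cellulose vehicle, n = 16 per dose. Read-out is incorporation of 14C-acetate into lipids in liver, bone marrow and lung, measured at 2 h post-dose relative to vehicle. Data are mean ± SEM. EC50 is reported with a 95% confidence interval.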

Homo sapiens = species: Homo sapiens; experiment: Inhibition of ACC (unknown origin) at 100 uM
Rattus norvegicus [20] = experiment: Effect on triglyceride accumulation in po dosed Sprague-Dawley rat high fat dietary model assessed as reduction in triglyceride level after 42 days by XPT clinical analyzer; assay type: functional, organism-based; conditions: time 42.0 day; summary of the method: as §6

SMILES	IC50 (Acetyl-CoA carboxylase 1)	Papp at 0.5 h, 2 µM [5]	IC50 (Acetyl-CoA carboxylase 2)	logD at 1 h [13]	also measured
CC(C)n1ncc2c1C(=O)CC1(CCN(C(=O)c3cc(-c4ccc(C(=O)O)cc4)nc(N(C)C)c3)CC1)C2.Cl					concentration at 6 h [1]: 57.4 ng/mL; concentration at 6 h [2]: 9920 ng/mL; Kp at 6 h [3]: 173; Kp uu at 6 h [4]: 79
Cc1nc2cc(C(=O)N3CCC4(CC3)CC(=O)c3c(c(C(=O)O)nn3C(C)C)C4)ccc2[nH]1	12000 nM	0.5 ×10⁻⁶ cm/s	1200 nM		
CC(C)(C)n1cc2c(n1)C(=O)CC1(CCN(C(=O)c3cccc(-c4cccc(C(=O)O)c4)c3)CC1)O2	1500 nM	1.3 ×10⁻⁶ cm/s	200 nM		
COc1cc(C(=O)N2CCC3(CC2)CC(=O)c2c(cnn2C(C)C)C3)cc(-c2ccc(C(=O)O)cc2)n1					Activity (Rattus norvegicus [18]): Active; inhibition (Rattus norvegicus [19]): Dose-dependent effect; inhibition (Homo sapiens): inactive; Activity (Rattus norvegicus [20]): Dose-dependent effect

Now from value to molecule, other results behind:

IC50 (Acetyl-CoA carboxylase 1)	Papp at 0.5 h, 2 µM [5]	IC50 (Acetyl-CoA carboxylase 2)	logD at 1 h [13]	SMILES	also measured
7.7 nM	13 ×10⁻⁶ cm/s	5.6 nM	1.4	CC(C)n1ncc2c1C(=O)CC1(CCN(C(=O)c3cc(-c4ccc(C(=O)O)cc4)nc(N(C)C)c3)CC1)C2	solubility thermodynamic at 24 h [6]: 2 µM (≈ 1.03 µg/mL); clearance [7]: 31.3 mL/min/kg; solubility thermodynamic at 24 h [8]: 13 µM (≈ 6.7 µg/mL); solubility thermodynamic at 24 h [9]: 3 µM (≈ 1.55 µg/mL); hepatocyte CLint [10]: < 3 µL/min/1e6 cells; fraction unbound (Rattus norvegicus [11]): 0.057; uptake ratio at up to 3 µM (OATP1B3): 1.4; Cmax [12]: < 1 ng/mL; half-life [14]: 7.5 h; fraction unbound [15]: 0.026; Vd [16]: 5.2 L/kg; AUC(0-t) [17]: 519 ng·h/mL; uptake ratio at up to 3 µM (OATP1B1): 2.1
130 nM	< 0.4 ×10⁻⁶ cm/s	33 nM		CC(C)(C)n1cc2c(n1)C(=O)CC1(CCN(C(=O)c3ccc4[nH]nc(C(=O)O)c4c3)CC1)O2	
17 nM	0.5 ×10⁻⁶ cm/s	9.4 nM	0.8	CN(C)c1cc(C(=O)N2CCC3(CC2)CC(=O)c2nn(C(C)(C)C)cc2O3)cc(-c2ccc(C(=O)O)cc2)n1	hepatocyte CLint [10]: 7.5 µL/min/1e6 cells
440 nM	2.5 ×10⁻⁶ cm/s	92 nM		CC(C)(C)n1cc2c(n1)C(=O)CC1(CCN(C(=O)c3cccc(-c4ccc(C(=O)O)cc4)c3)CC1)O2	
1100 nM		190 nM	-0.4	CC(C)(C)n1cc2c(n1)C(=O)CC1(CCN(C(=O)c3ccnc(-c4ccc(C(=O)O)cc4)c3)CC1)O2	
